Our source for the Ki, Ratio Ki and inhibition values is ChEMBL document CHEMBL2429849, “Substrate-based fragment identification for the development of selective, nonpeptidic inhibitors of striatal-enriched protein tyrosine phosphatase” (J Med Chem, 2013).

The target in assay [1] is T1, Receptor-type tyrosine-protein phosphatase C (Homo sapiens, UniProt P08575).
T1 sequence (P08575 whole entry): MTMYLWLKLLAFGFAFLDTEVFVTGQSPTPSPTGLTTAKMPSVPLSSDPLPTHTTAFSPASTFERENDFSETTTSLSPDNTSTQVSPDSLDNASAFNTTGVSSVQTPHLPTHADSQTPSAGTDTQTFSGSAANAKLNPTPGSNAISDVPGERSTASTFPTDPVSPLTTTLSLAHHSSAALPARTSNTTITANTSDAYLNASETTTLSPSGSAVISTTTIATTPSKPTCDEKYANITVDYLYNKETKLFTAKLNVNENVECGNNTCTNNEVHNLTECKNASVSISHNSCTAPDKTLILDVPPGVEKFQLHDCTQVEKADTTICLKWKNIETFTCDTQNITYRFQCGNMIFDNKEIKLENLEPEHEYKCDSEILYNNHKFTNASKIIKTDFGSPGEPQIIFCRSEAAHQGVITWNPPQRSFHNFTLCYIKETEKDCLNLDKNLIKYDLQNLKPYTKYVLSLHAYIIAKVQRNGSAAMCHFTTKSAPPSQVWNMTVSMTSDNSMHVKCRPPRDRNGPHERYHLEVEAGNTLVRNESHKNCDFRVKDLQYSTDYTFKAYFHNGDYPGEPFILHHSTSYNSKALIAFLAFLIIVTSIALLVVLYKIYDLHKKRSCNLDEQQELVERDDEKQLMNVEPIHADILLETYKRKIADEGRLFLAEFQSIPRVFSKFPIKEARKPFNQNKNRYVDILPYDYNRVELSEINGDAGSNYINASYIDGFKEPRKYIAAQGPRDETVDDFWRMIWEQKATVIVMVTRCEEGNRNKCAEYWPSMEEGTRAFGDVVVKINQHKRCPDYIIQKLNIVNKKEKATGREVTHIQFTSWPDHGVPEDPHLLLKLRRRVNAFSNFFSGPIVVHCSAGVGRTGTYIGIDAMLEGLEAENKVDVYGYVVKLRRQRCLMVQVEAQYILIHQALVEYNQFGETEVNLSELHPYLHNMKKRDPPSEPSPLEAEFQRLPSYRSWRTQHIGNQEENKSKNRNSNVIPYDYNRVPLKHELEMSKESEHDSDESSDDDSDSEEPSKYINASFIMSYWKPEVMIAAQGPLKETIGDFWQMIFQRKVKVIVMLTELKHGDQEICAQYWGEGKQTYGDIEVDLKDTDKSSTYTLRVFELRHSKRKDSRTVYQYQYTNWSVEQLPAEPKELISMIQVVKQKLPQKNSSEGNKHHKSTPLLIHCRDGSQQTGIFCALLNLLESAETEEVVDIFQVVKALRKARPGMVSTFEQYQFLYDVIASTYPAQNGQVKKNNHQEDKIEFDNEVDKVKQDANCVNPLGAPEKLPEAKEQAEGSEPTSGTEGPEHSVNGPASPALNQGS
The assay is described as follows: Inhibition of human CD45 using pNPP as substrate after 5 mins by spectrophotometric plate reader analysis. Summed up:
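Enzyme preincubated 5 min at 27 °C with serially diluted inhibitor (from DMSO) in imidazole/NaCl buffer pH 7.0 with 0.01% Triton X-100 and 5 mM DTT. Started with pNPP (500 μM in assay) and read at 405 nm for 20 min. The pNPP KM was measured for each enzyme. Ki from nonlinear regression of substrate–velocity curves at several inhibitor levels; at least duplicate.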

Assay [2] deals with T2, Tyrosine-protein phosphatase non-receptor type 5 (Homo sapiens, UniProt P54829).
T2 sequence (P54829 whole entry): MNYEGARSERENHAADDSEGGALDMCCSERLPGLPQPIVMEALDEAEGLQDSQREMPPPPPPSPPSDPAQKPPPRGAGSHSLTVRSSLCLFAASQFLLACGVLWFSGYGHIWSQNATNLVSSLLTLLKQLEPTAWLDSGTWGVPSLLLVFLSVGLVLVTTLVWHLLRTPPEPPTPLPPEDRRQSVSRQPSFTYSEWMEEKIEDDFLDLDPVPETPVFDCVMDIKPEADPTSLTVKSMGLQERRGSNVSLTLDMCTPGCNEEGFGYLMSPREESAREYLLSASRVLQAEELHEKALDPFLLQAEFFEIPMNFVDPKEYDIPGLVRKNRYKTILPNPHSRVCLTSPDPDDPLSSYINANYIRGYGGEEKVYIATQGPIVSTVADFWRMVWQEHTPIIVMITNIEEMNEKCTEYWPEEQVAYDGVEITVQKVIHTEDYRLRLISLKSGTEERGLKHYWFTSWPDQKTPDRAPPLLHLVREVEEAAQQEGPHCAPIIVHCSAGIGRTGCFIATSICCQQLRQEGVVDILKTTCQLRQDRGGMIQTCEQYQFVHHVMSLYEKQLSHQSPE
The assay is described as follows: Inhibition of human STEP using pNPP as substrate after 5 mins by spectrophotometric plate reader analysis.

The species named for assay [3] is Homo sapiens. As to the kind of experiment: Selectivity ratio of Ki for human LAR to Ki for human STEP. The method in brief:
(§1)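 STEP, CD45, LAR and TC-PTP used pNPP (500 μM) in imidazole/NaCl pH 7.0 with Triton X-100, read at 405 nm for 20 min. MKP5 used DiFMUP in Tris-HCl pH 8.0. The enzyme's own pNPP KM was used in analysis; ratio of the Ki values.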

The species entered for assay [4] is Homo sapiens. As to the kind of experiment: Selectivity ratio of Ki for human CD45 to Ki for human STEP. The method in brief: as §1
For assay [5], the target named is T3, Tyrosine-protein phosphatase non-receptor type 5 (Rattus norvegicus) (UniProt P35234).
T3 sequence (whole entry): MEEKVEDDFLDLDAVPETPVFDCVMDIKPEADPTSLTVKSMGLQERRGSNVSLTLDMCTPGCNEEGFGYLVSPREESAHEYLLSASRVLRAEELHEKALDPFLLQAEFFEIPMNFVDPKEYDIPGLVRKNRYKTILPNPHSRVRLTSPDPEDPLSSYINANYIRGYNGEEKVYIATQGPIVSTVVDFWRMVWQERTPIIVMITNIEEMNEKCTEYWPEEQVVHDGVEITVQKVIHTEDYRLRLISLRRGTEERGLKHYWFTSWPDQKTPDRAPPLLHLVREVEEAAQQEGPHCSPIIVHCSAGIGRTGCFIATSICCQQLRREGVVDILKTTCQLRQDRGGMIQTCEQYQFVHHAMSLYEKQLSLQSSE
The assay is described as follows: Inhibition of STEP in Sprague-Dawley rat embryo primary cortical neurons assessed as phosphorylation of Pyk2 at 0.1 to 10 uM after 1 hr by Western blot analysis. The conditions noted are these: Cerebral cortex neuron. Summed up: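 E18 rat cortical neurons were trypsin-dissociated and plated on poly-D-lysine in Neurobasal with 2% B27, then grown 18–21 days at 37 °C. Compound was added at final 0, 0.1, 1 or 10 μM (0.1% DMSO) for 1 h at 37 °C. Cells were lysed in RIPA with protease/phosphatase inhibitors and protein measured by BCA. Phospho and total proteins were blotted by SDS-PAGE, with antibodies overnight at 4 °C and chemiluminescent detection.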
(In general: A western blot detects proteins with antibodies after separation by electrophoresis.)

The source made the active and inactive calls. The rule behind the calls is not given here.

Consider `O=P(O)(O)[C@H](O)c1ccc(-c2cccc([C@@H](O)c3ccc(Cl)c(Cl)c3)c2)cc1`, for which the values for the Ki in assay [1] and in assay [2] were 340 µM and 8.9 µM, respectively. Besides, the figures for the Ratio Ki in assay [3] and in assay [4] were 40 and 38, respectively. In assay [5], the inhibition result is “Active”.

Turning to `O=P(O)(O)[C@H](O)c1ccc(-c2cccc([C@H](O)c3ccc(Cl)c(Cl)c3)c2)cc1`, the values for the Ki in assay [1] and in assay [2] were 270 µM and 7.8 µM, respectively. The figures for the Ratio Ki in assay [3] and in assay [4] were 50 and 35, respectively. Moreover, the inhibition entry in assay [5] was “Active”.

A word on the Ki: it is the equilibrium dissociation constant of an inhibitor or competing ligand from its target. Read a low Ki as a stronger hold on the target.
